# In ChEMBL document CHEMBL4513216, “Probing the Open Global Health Chemical Diversity Library for Multistage-Active Starting Points for Next-Generation Antimalarials” (ACS Infect Dis, 2020):
# Test: Toxicity liver stage against HepG2, at 10uM
# Format: cell-based
# Design: test concentration 10 uM, cell line HepG2-A16-CD81EGFP
# Conditions: human, HepG2-A16-CD81EGFP cells; read-out: INHIBITION
# In short: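 Uninfected HepG2-A16-CD81EGFP cells, 3 × 10^3 per well, 1536-well, plated on prespotted compound at 10 μM final, parasite-free screening media added to match infected plates; puromycin 10 μM positive, DMSO 0.5% negative; run in parallel with 48 h PbLuc assay at 37 °C, 5% CO2; viability by CellTiter-Glo luminescence, normalized to controls.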
row,SMILES,cytotoxicity at 10 µM [%]
1,C[C@@H]1CN(Cc2nc(Cc3ccccc3F)no2)C[C@H](C)O1,6.74
2,CC(=O)Nc1ccc([C@@H](O)[C@H]2COCC(=O)N2CC(C)C)cc1,-6.6
3,CC[C@H]1CN2CC[C@H]1C[C@@H]2CNCc1ccc(OC)cc1,-1.19
4,CN1CCC(N2C[C@H](O)C[C@H]2c2nc(Cc3ccccc3)no2)CC1,10.7
5,COc1cccc(CN2CCCCCC2c2cccs2)c1OC (stereo not given),8.29
6,CCOC(=O)CNC(=O)c1cccnc1Sc1cc(OC)ccc1OC,1.73
7,O=C1CN(S(=O)(=O)c2ccc(F)cc2)CC(O)CN1CC1CC1 (stereo not given),0.227
8,COc1cc(OC)c(C2CC(=O)Oc3cc(C)[nH]c(=O)c32)cc1OC (stereo not given),-4.81
9,Cc1nn2c(NC(=O)CSc3ncccn3)csc2nc1=O,2.74
10,Cc1cc(O)cc(=O)n1CCCC(=O)Nc1n[nH]c2cc(Br)ccc12,-16.2
11,CCOC(=O)CC(c1cccc(OC)c1OC)c1c(C)[nH][nH]c1=O (stereo not given),0.0535
12,CCCc1cc(=O)[nH]c(SCc2ccccn2)n1,-3.53
13,O=C(NCC(Cc1cccc(F)c1)N1CCCC1=O)c1ccc[nH]c1=O (stereo not given),-2.42
14,Cc1cc(C(=O)N2C[C@@H]3CCCO[C@@H]3[C@H](N3CCOCC3)C2)c(C)[nH]1,4.5
15,CN(C)C(=O)CN1CCC2(C1)CN(CC1CCOCC1)C2,-9.91
16,CC1=N[C@@]2(CC[C@@H]3CN(CC(C)C)C[C@@H]32)C(=O)N1,6.5
17,CNC(=O)c1cnc2n1CCN(Cc1cccnc1OC)C2,8.91
18,O=S(=O)(C1CC1)N1CC[C@H](OCC2CC2)[C@@H]1Cc1ccncc1,7.67
19,Cc1ccc(CC(=O)N2CCCn3nnc(Cn4cccn4)c3C2)cc1,9.58
20,COc1cccc(C2SCC(=O)Nc3ccsc32)c1 (stereo not given),2.77
21,CC1=Nc2c(c(=O)[nH]n2C2CCOCC2)C(c2cccc(Br)c2)S1 (stereo not given),5.91
22,COc1ccc(CNc2n[nH]c(C)n2)cc1,1.64

row,SMILES,cytotoxicity at 10 µM [%]
1,Cn1ccc(C(=O)N2CCCCC2c2cc(CCO)[nH]n2)n1 (stereo not given),-0.01
2,CCc1c(C)nn2c(O)cc(C3CCN(C(=O)c4ccn(C)n4)C3)nc12 (stereo not given),7.92
3,CN(C)c1cc(C2CCCN(Cc3cnn(C)c3)C2)ccn1 (stereo not given),-1.88
4,c1cc(N2CCOCC(Cc3ccc4[nH]ccc4c3)C2)ncn1 (stereo not given),-15.9
5,Cc1ccc([C@@]2(O)CC[C@@H]3CN(S(=O)(=O)C(C)C)C[C@@H]32)cc1,-38.9
6,Cc1cc(-c2cnc(NC3CC3)nc2-c2ccoc2)on1,-25.6
7,Cc1ccc(-c2cccc(CC3(C(=O)O)CCOCC3)c2)c(C)c1,-29.8
8,Cc1ccc(C(C)NC(=O)N2CCN(S(C)(=O)=O)CC2)o1 (stereo not given),25.3
9,FC(F)(F)Cn1ccnc1CNCCn1cccn1,-6.4
10,CCCOc1cc(CNC(=O)Nc2ccccn2)ccn1,-2.25
11,CC(C)OCc1ccccc1CNC(=O)C(C)S(=O)(=O)C(C)C (stereo not given),-3.92
12,CCOc1ccc(SCCS(=O)(=O)CC)cc1,-2.91
13,CN(CC(=O)NCCC#N)C(c1ccccc1)c1ccc(F)cc1 (stereo not given),-4.34
14,OC1(CNCc2ccc(F)c(C(F)(F)F)c2)CCOC1 (stereo not given),9.21
15,COc1ccc(Br)cc1CN(C)C(C)c1nc(C(C)C)no1 (stereo not given),4.43
16,Cc1nc(CN2CCC(C(=O)N(C)C3CCC(C)CC3)CC2)cs1 (stereo not given),2.84
17,CC(C)Cc1cc(NC(=O)N2CCC(Oc3cccnc3)C2)n(C)n1 (stereo not given),-4.71
18,CSCC(=O)Nc1ncc(I)cc1C,-4.7
19,CCOC(=O)c1ccc(NC(=O)c2cc3c([nH]c2=O)CCCC3)cc1,9.13
20,CN(CC(=O)Nc1nncs1)CC1CCCN1c1cccnn1 (stereo not given),-13.7
21,COc1cc(C)nc(N2CCN(C(=O)CCc3ccsc3)CC2)n1,10
22,CN(CC(=O)Nc1cc(C(C)(C)C)n[nH]1)S(C)(=O)=O,5.15

row,SMILES,cytotoxicity at 10 µM [%]
1,O=C(NCc1cc2ccccc2[nH]1)C1CCCN(C(=O)N2CCCC2)C1 (stereo not given),6.81
2,COCCN(CC(C)C)c1cc(C)ncn1,1.38
3,CCC(=O)N1CCC(NC2CCCC2)C1 (stereo not given),-4.26
4,N#Cc1cccc(Cl)c1NCCc1n[nH]c(=O)[nH]1,60.1
5,Cc1ncc2c(n1)CN(CCOc1ccc3c(c1)CCC(=O)N3)CC2,-8.12
6,CCC(CC)C(CNC(=O)Nc1cnn(CCOC)c1)N(C)C (stereo not given),-6.87
7,CN(Cc1nnc(-c2cccs2)o1)Cc1nc2c(s1)CCCC2,2.4
8,O=S(=O)(CCSc1nccn1C1CC1)c1ccccc1,-4.63
9,O=C(c1cc(F)ccc1O)N1CCN(C2CCOCC2)CC1,-4.9
10,Cc1ccc(OCCC(=O)NC2CC(=O)N(C)C2)cc1C (stereo not given),-9.25
11,Cc1cc(=O)n2nc(Oc3cccc(C(N)=O)c3)sc2n1,-7.88
12,CCCc1cc(NC2CCc3ncnn3C2)n2ncnc2n1 (stereo not given),-4.17
13,CCc1nc2n(n1)CC(Nc1cc(C)nc3ncnn13)CC2 (stereo not given),-9.91
14,CC(C)c1nc(CCn2cncn2)n(-c2ccc3c(c2)OCCO3)n1,6.52
15,CC1(C)CCN(S(=O)(=O)N2CCCC(c3cccc(C(=O)O)c3)C2)CC1 (stereo not given),-0.879
16,Cc1nc(C2CCN(C(=O)COC(C)C)CC2)cc(N2CCOCC2)n1,-8.8
17,Fc1ccccc1-c1cc(N2[C@@H]3CC[C@H]2CNC3)n2nccc2n1,23.1
18,Cc1nc2c(C(=O)O)cccc2n1-c1ccc(C(=O)N2CCCC2)o1,-2.36
19,Cc1ccc(C)c2c(O)cc(CN3CCC(=O)NCC3C)nc12 (stereo not given),2.11
20,CCSc1ncc(CN2CCN(c3ccc(C#N)cc3)C(=O)C2)cn1,-2.54
21,CC(C)[C@H]1CN(CCCO)C[C@@H]1NC(=O)CCS(C)(=O)=O,2.91
22,COc1cccc(-c2n[nH]c3c2CN(C(=O)C2=C(C)OCCO2)CC3)c1,3.28

row,SMILES,cytotoxicity at 10 µM [%]
1,CN(C)S(=O)(=O)N1CC[C@]2(O)CCN(CCc3cccc(F)c3)C[C@@H]2C1,-3.38
2,Cc1cc(NCCCNc2cccnc2)n2nc(C)c(C)c2n1,2.35
3,c1cncc(-n2cnnc2CCCN2CCOCC2)c1,1.5
4,COCCN1CCCC(CN(C)c2nc3c(s2)c(C)nn3C)C1 (stereo not given),5.37
5,CCc1cnc(N)nc1N[C@@H](C)c1ncccc1C,-3.94
6,O=C(O)C1(Cc2ccc(F)cc2F)CCCN(Cc2ccncc2)C1 (stereo not given),-2.74
7,c1cnn(Cc2ccc(CN3CCC4(CCCNC4)C3)cc2)c1 (stereo not given),-3.71
8,CCN(c1ccc(C(=O)N2CCCCCC2)cc1)S(=O)(=O)CC,-2.25
9,CC(C)(C)c1ncc2c(n1)CN(c1cc(NCCO)nc(N)n1)C2,3.5
10,Cc1cccc(C(C(=O)N(C)Cc2ccco2)N(C)C)c1 (stereo not given),3.15
11,CCc1noc(CN2CCN(Cc3cccs3)CC2)n1,-5.06
12,CCN(CC)Cc1ccc(C(=O)N2CCCC2Cn2cccn2)o1 (stereo not given),-10.5
13,Cc1cc(CN(C)C(=O)NC2CCN(C3CC3)CC2)no1,-3.6
14,Cc1nc(C2CCCN2CCCS(=O)(=O)c2ccccc2)no1 (stereo not given),-4.42
15,CCCC(=O)NC(C)c1nnc2n1CCC2 (stereo not given),-0.645
16,O=C(NCCNc1ccc(C(F)(F)F)cn1)c1ccc(F)cc1Cl,-7.65
17,CCc1nc(C2CCCN(C(=O)C(C)(C)NS(C)(=O)=O)C2)no1 (stereo not given),-12.1
18,COc1c(C2CCCN2C(=O)c2ccnc(C)n2)c(C)nn1C (stereo not given),-12
19,O=C(Cc1ccccn1)N1CCN(C(=O)CC2CCCC2)CC1,-10.5
20,Cc1ccc(N2CCCN(C(=O)CCc3nccs3)CC2)nn1,-7.91
21,O=C(NCC1CCOC1)c1csc(-c2ccco2)n1 (stereo not given),-6.49
22,CCNc1cc2c(nn1)CCN(C(=O)c1cccc3c1OCCO3)C2,-8.42

row,SMILES,cytotoxicity at 10 µM [%]
1,Cc1ncsc1C(=O)NC1CCN(CC(=O)NCc2ccccc2)CC1,-4.62
2,CC(C)c1nn(C)c(N(C)C)c1CNCc1ccc2c(c1)OCO2,-5.58
3,CC(=O)N1CCN(Cc2csc(-c3cnn(C)c3)n2)CC1,-1.78
4,COCC(=O)NCc1cccc(Br)c1,-4.2
5,O=C1N(Cc2ccc(Cl)cc2)CCC12CCCNC2 (stereo not given),-10.8
6,CN1CCO[C@@H]2CN(S(=O)(=O)c3ccccc3)CC[C@@H]2C1,-0.461
7,CCN1CCn2c(C)cnc2C12CCN(C(=O)c1ccco1)CC2,4.56
8,Cc1nc(CN2CCCn3cnc(COCC4CC4)c3C2)cs1,7.04
9,CNC(=O)[C@@]12CCO[C@@H]1CCN(Cc1ccc3c(c1)OCO3)C2,1.75
10,O=C1COC2(CCN(Cc3ccco3)CC2)CN1CCn1cccn1,10.2
11,Cn1cc2c(n1)C(CNC1CCOCC1)OCC2 (stereo not given),9.31
12,O=C(C1CC(F)(F)C1)N1C[C@@H]2CN(CC3CC3)CCO[C@@H]2C1,-0.336
13,CN(C)CCOCC1CN(Cc2ccncc2)Cc2nnn(C)c21 (stereo not given),3.66
14,Cc1ccc(N2C[C@@H]3CN(Cc4ccsc4)CCO[C@@H]3C2)nn1,3.32
15,O=C(NCc1ccco1)[C@@H]1COC[C@H]2CN(c3ncc(F)cn3)C[C@H]21,-5.67
16,COCCN1CCC2(C1)CN(c1ncc(F)cn1)C2,4.68
17,O=C1CC[C@@H]2[C@@H](CCN2Cc2ccccn2)N1CC1CC1,4.76
18,Cn1nc(Cn2ccnc2)c2c1CN(c1nccs1)C2,3.61
19,Cc1nc(CN2CCO[C@@H]3CN(Cc4nccs4)C[C@@H]3C2)cs1,4.8
20,c1ccc(N2CCOC3(CCCN(c4nncs4)C3)C2)nc1 (stereo not given),9.17
21,CS(=O)(=O)N1CCC2(CC1)CN(CC1CC1)CC21CCNC1=O (stereo not given),1.26
22,O=C(c1ccc[nH]1)N1CCC2(CCCN2Cc2cccnc2)CC1,6.89
